Hits are enriched below; roughly 2.6% of the tested compounds scored in any of these assays.
miR-122 sensor: miR-122 Renilla sensor signal increase in Huh7, primary screen, miR-122 inhibitor project, cell-based, single point, plate reader | Huh7 miR-122 Renilla luciferase sensor, 48 h; neutral wells = 0, positive control = 100 | 340,000 tested, 0.3% active | activation (reporter increase), % at 12.5 µM;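 active = mean replicate activation score at least 90 and every replicate individually at or above 90; inconclusive = only one of the two criteria met; inactive = neither criterion met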;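 also: higher luciferase means less miR-122 activity so hits act as miR-122 inhibitors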
rRNA inh HTS: reduced GFP signal of wild-type E. coli, primary screen, bacterial rRNA inhibitor project, GFP/RFP fluorescence, OD600, single point. E. coli WT GFP vs humanized-ribosome RFP mutants, 24 h; hits give low values; DMSO median 0, no signal -100. GFP signal change (wild-type ribosome), % (concentration not given with the values). 350,000 tested, 1.6% active. AID 720706, 2013;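 active = significant combined selectivity score with lowered wild-type GFP, culture density cut under 30%, mutant RFP and density less affected; inactive = any of these conditions unmet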
Env fusion inh: inhibitors of HIV-1 Env-driven cell-cell fusion, primary screen, HeLa-JRFL effector, CEM21 target cells, luciferase. inhibition, % at 12.3 µM. 360,000 tested, 1.1% active. AID 651610, 2012;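 active = mean replicate inhibition score of at least 50 and every replicate individually at or above 50; inconclusive = only one of the two criteria met; inactive = mean below 50 and not all replicates reaching 50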;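 also: 0% = plate neutral controls and 100% = maraviroc near 300 nM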
FN deposition inh: inhibitors of fibronectin matrix deposition, primary screen, AH1F cells, Alexa488-fibronectin fluorescence, plate reader | AID 743247, 2014 | inhibition, % at 12.6 µM | 350,000 tested, 0.086% active | AH1F fibroblasts, overnight;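 active = mean inhibition across replicates of 30% or more, regardless of how many single replicates reach that level; inconclusive = mean under 30% yet at least half of replicates reach 30%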;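 also: positive control wells lacked labelled fibronectin entirely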
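Material – AH1F fibroblast monolayer, labelled fibronectin deposition · Reagent – labelled fibronectin 24 nM · Timing – 1 h adhesion, overnight exposure · Measured by – fluorescence at 485 nm excitation, 525 nm emission · Read-out – inhibition of fibronectin deposition signal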
Vif imaging: HIV Vif self-association inhibitors, primary screen, imaging, HEK293T, single point; HEK293T cells, Vif self-association by quenched fluorescence, 24 h; 340,000 tested, 0.35% active; AID 602346, 2012; inhibition, % at 7.49 µM; in the data active = inhibition above about 50%, passing the limit was not always enough; inconclusive = no clear call, values can overlap the other calls; inactive = below about 31%
S100A4 MyoIIA: inhibitors of S100A4-myosin IIA peptide binding, primary screen, biochemical, fluorescence polarization, TAMRA-MyoIIA peptide; Protein S100-A4 (Homo sapiens), P26447; inhibition, % at 10.7 µM; 360,000 tested, 0.14% active; AID 652163, 2013;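 active = mean inhibition of at least 70% across replicates, with every replicate also reaching that level; inconclusive = mean inhibition reaches 70% but some replicates fall short; inactive = mean inhibition below 70%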
Target sequence (P26447 whole entry, looked up): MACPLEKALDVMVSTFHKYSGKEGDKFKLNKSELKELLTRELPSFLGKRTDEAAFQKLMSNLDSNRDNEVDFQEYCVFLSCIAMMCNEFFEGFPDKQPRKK
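Material: S100A4 monomer protein | Medium: HEPES pH 7.2 with CaCl2, KCl, NaCl, DTT, Triton | Reagent: Labelled myosin peptide probe, 5 nM | Doses: One dose per compound | Times: 5 min incubation before reading | Benchmarks: Neutral control DMSO, positive control TFP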
Numbers without * were called inactive; [ ] = dose if it differs, or a comment.

`COC(=O)C1=NN(C(=O)c2ccc(Br)cc2)C(O)(C(C)(C)C)C1` (stereo unspecified) gave rRNA inh HTS -24*, Env fusion inh 21, Vif imaging -6 and S100A4 MyoIIA -3.
CCOC(=O)c1c(NC(=O)CCC(=O)N2CCOCC2)sc2c1CC(C)(C)OC2 was read as miR-122 sensor -3 and Vif imaging 55*.
`COc1ccc(NC(=O)N(C)C[C@@H]2Oc3cc(-c4ccncc4)ccc3S(=O)(=O)N([C@H](C)CO)C[C@@H]2C)cc1` gave miR-122 sensor -3[16.7 µM], rRNA inh HTS -4, Env fusion inh -11[16.7 µM], FN deposition inh -10 and S100A4 MyoIIA 20.
O=C(CN1C(=O)c2ccccc2S1(=O)=O)c1ccc(Cl)cc1Cl was read as miR-122 sensor 3, rRNA inh HTS -2, Env fusion inh 62*, FN deposition inh 0, Vif imaging 0 and S100A4 MyoIIA 1.
`CN1CCC/C1=C1/C(=O)N(c2ccccc2)N=C1NC(=O)Nc1cccc(Cl)c1` gave rRNA inh HTS -31*, Env fusion inh -6, Vif imaging 8 and S100A4 MyoIIA 4.
Cc1oc(-c2ccc(Cl)cc2)nc1CN1CCCC(C(=O)NCc2cccnc2)C1 (stereo unspecified) was read as miR-122 sensor 7, Env fusion inh 87* and Vif imaging -18.
For CCCCCCCCN1C(=O)[C@@H](CC(=O)NCc2cccc(C(F)(F)F)c2)C[C@@]2(C(=O)OC)C1=C[C@H](C(C)(C)C)O[C@@H]2C the results were rRNA inh HTS 6, Env fusion inh 52, FN deposition inh 4 and S100A4 MyoIIA 1.
`Cc1cc(NC(=O)COC(=O)c2cc([N+](=O)[O-])ccc2N2CCOCC2)ccc1Br` gave rRNA inh HTS -18*, Env fusion inh 1, FN deposition inh 14, Vif imaging -21 and S100A4 MyoIIA 1.
CCOC(=O)[C@H]1[C@H]2COc3ccc(Br)cc3[C@@H]2N2C(=O)c3c(C)cc(C)cc3NC(=O)[C@@]12C was read as miR-122 sensor -1, Env fusion inh 67*, FN deposition inh 15, Vif imaging 0 and S100A4 MyoIIA -5.
CCn1c(-c2ccc(Cl)cc2)n[nH]c1=S was read as miR-122 sensor -18, Env fusion inh 61*, FN deposition inh 6 and Vif imaging 8.
C[C@H]1CN([C@@H](C)CO)S(=O)(=O)c2ccc(-c3ccc(C(=O)N(C)C)cc3)cc2O[C@H]1CN(C)C(=O)C1CC1 was read as miR-122 sensor 4[16.7 µM], rRNA inh HTS 2 and Env fusion inh -8[16.7 µM].
Screening Nc1nc(Cl)cc(N2CCC(c3cc(-c4ccc(Cl)cc4)n[nH]3)CC2)n1 returned miR-122 sensor 1, rRNA inh HTS -51, Vif imaging -18 and S100A4 MyoIIA -28.
`C[C@H](CO)N1C[C@H](C)[C@H](CN(C)S(=O)(=O)c2cccs2)Oc2ccc(NC(=O)Cc3ccccc3)cc2CC1=O` gave miR-122 sensor 17[16.7 µM], Env fusion inh 96*[16.7 µM] and S100A4 MyoIIA -7.
Screening CCCCOCCCNC(=O)C[C@H]1C[C@@]2(C(=O)OC)C(=C[C@H](C(C)(C)C)O[C@@H]2C)N(CCC2=CCCCC2)C1=O returned rRNA inh HTS 17, Env fusion inh 66*, FN deposition inh -6 and S100A4 MyoIIA 3.
Screening O=C(/C=C/c1ccccc1Cl)N(Cc1ccccc1)C1CCS(=O)(=O)C1 (stereo unspecified) returned Env fusion inh 13, FN deposition inh 7 and Vif imaging 3.
Cc1cccc(OCC(=O)N2CCN(c3nnc(-c4ccccc4)c4ccccc34)CC2)c1 was read as rRNA inh HTS -43*, Env fusion inh 15, FN deposition inh 1, Vif imaging -2 and S100A4 MyoIIA -5.
Screening COc1ccc(C)cc1S(=O)(=O)NC1CCCCCC1 returned miR-122 sensor 101*, rRNA inh HTS -1, Env fusion inh -11, Vif imaging -3 and S100A4 MyoIIA 5.
Screening CC(=O)NC(=S)Nc1ccc(NC(=S)NC(=O)/C=C/c2ccco2)cc1 returned rRNA inh HTS -12, Env fusion inh -8, FN deposition inh -4, Vif imaging 3 and S100A4 MyoIIA -3.
For COc1ccccc1CNS(=O)(=O)c1ccc(-c2cc(C)no2)cc1 the results were miR-122 sensor inconclusive, rRNA inh HTS -13, Env fusion inh -261, FN deposition inh -2, Vif imaging 7 and S100A4 MyoIIA -2.
Screening Cc1ccc(N(Cc2ccc(C(=O)NN=C3CCN(C)CC3)cc2)S(C)(=O)=O)cc1C returned miR-122 sensor -8, FN deposition inh 6 and Vif imaging 64*.
For C[C@H]1CN([C@@H](C)CO)C(=O)Cc2cc(NC(=O)CCN3CCOCC3)ccc2O[C@@H]1CN(C)C(=O)Nc1ccc(F)cc1 the results were miR-122 sensor 2[16.7 µM], rRNA inh HTS 1, Env fusion inh 2[16.7 µM] and S100A4 MyoIIA 3.
`COc1ccc(Nc2nc3cc(-c4ccsc4)sc3c(=O)n2C)cc1OC` gave miR-122 sensor 5, rRNA inh HTS -21*, Env fusion inh -20, Vif imaging 16 and S100A4 MyoIIA -5.
C/C(=N\NC(=O)c1ccc(N/N=C(\C)c2ccc(O)cc2)cc1)c1ccc(O)cc1 was read as miR-122 sensor 10, rRNA inh HTS -21*, Env fusion inh 1, FN deposition inh 8, Vif imaging -5 and S100A4 MyoIIA -3.
`CNC(=O)C1=C[C@H](c2ccc(C(=O)OC)cc2)C[C@H](OCc2ccc(CO)cc2)O1` gave Env fusion inh -6[16.7 µM] and S100A4 MyoIIA -51.
`CCN(Cc1ccccc1)C(c1ccccn1)c1nnnn1C1CCCCC1` (stereo unspecified) gave miR-122 sensor -13 and Vif imaging -1.
O=C(NC1Cc2ccccc2C1)[C@@H]1[C@@H](CO)[C@@H]2Cn3c(ccc(C4=CCCCC4)c3=O)[C@@H]2N1CC1CC1 was read as rRNA inh HTS -9 and S100A4 MyoIIA -5.
